From ChEMBL document CHEMBL1154721, “Synthesis, antitumor activity and molecular docking study of novel sulfonamide-Schiff's bases, thiazolidinones, benzothiazinones and their C-nucleoside derivatives” (Eur J Med Chem, 2010)
In brackets after ≈: the same amount, converted by molar mass.

Test system: MCF7
Experiment: Cytotoxicity against human MCF7 cells after 48 hrs by SRB assay
Type: functional, cell-based
Procedure, shortened: (§1)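 Cells were seeded and left 24 h to attach before dosing, then exposed to test compound at […], in triplicate wells per dose. Incubation was 48 h at 37 °C under 5% CO2. Cells were then fixed, washed and stained with sulforhodamine B, excess dye was removed with acetic acid, bound dye was recovered in Tris-EDTA buffer, and colour intensity was read on an ELISA reader.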

Work on `O=c1[nH]cc(F)c(=O)[nH]1` [FLUOROURACIL] yielded an IC50 of 0.67 µg/mL (≈ 5.15 µM).

Test system: HeLa
Experiment: Cytotoxicity against human HeLa cells after 48 hrs by SRB assay
Type: functional, cell-based
Procedure, shortened: as §1

`O=c1[nH]cc(F)c(=O)[nH]1` [FLUOROURACIL] gave an IC50 of 1.01 µg/mL (≈ 7.76 µM).

Molecular target: not listed separately
Experiment: Inhibition of PTK

Compared with `COc1ccc(C2Sc3ccccc3C(=O)N2c2ccc(S(=O)(=O)Nc3ccccn3)cc2)c(O)c1` (stereo unspecified), `COc1ccc(C2Sc3ccccc3C(=O)N2c2ccc(S(=O)(=O)Nc3ccccn3)cc2)cc1OC` (stereo unspecified) is 1.9-fold lower in Ki: 4720 nM for the first, 2510 nM for the second.

Compared with `O=C1c2ccccc2SC(c2c[nH]c3ccccc23)N1c1ccc(S(=O)(=O)Nc2ccccn2)cc1` (stereo unspecified), `COc1cc(C2Sc3ccccc3C(=O)N2c2ccc(S(=O)(=O)Nc3ccccn3)cc2)cc(OC)c1OC` (stereo unspecified) is 88-fold higher in Ki: 553 nM for the first, 48700 nM for the second. The first binds more tightly here.

Compared with `COc1ccc(C2SCC(=O)N2c2ccc(S(=O)(=O)Nc3ccccn3)cc2)cc1` (stereo unspecified), `COc1ccc(C2SCC(=O)N2c2ccc(S(=O)(=O)Nc3ccccn3)cc2)c(O)c1` (stereo unspecified) is 22-fold higher in Ki: 705 nM for the first, 15400 nM for the second. The first binds more tightly here.

First: COc1cc(/C=N/c2ccc(S(=O)(=O)Nc3ccccn3)cc2)cc(OC)c1OC
Second: COc1ccc(/C=N/c2ccc(S(=O)(=O)Nc3ccccn3)cc2)cc1OC
The Ki of the first is 2-fold higher: 526 nM for the first, 258 nM for the second. The second binds more tightly here.

Going from `COc1ccc(/C=N/c2ccc(S(=O)(=O)Nc3ccccn3)cc2)c(O)c1` to `Nc1ccc(S(=O)(=O)Nc2ccccn2)cc1` [SULFAPYRIDINE], the Ki rises from 258 nM to 3590 nM (14-fold).

Going from `COc1cc(C2SCC(=O)N2c2ccc(S(=O)(=O)Nc3ccccn3)cc2)cc(OC)c1OC` (stereo unspecified) to `COc1ccc(C2SCC(=O)N2c2ccc(S(=O)(=O)Nc3ccccn3)cc2)cc1OC` (stereo unspecified), the Ki falls from 5320 nM to 1050 nM (5.1-fold).

Compared with `O=S(=O)(Nc1ccccn1)c1ccc(/N=C/[C@H](O)[C@H](O)[C@@H](O)[C@@H](O)CO)cc1`, `O=C1CSC([C@H](O)[C@H](O)[C@@H](O)[C@@H](O)CO)N1c1ccc(S(=O)(=O)Nc2ccccn2)cc1` (stereo partly specified) is 7.1-fold higher in Ki: 331 nM for the first, 2350 nM for the second. The first binds more tightly here.
